# Experimental data: ChEMBL document CHEMBL5058577, “EUbOPEN Chemogenomics Library 2 (Multiplex)” (2022)
# Tested on: HEK-293T
# Experiment: Multiplex assay against HEK293T
# Format: toxicity, cell-based
# Details: human
# Outline: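 Per cents of healthy-nucleus cells form the tubulin, mitochondrial-mass and membrane-permeability phenotype values. Live cells were stained at seeding with Hoechst33342, BioTracker Green Microtubule Cytoskeleton Dye, MitoTracker Red and Annexin V Alexa Fluor 680. After compound addition they were imaged on a CQ1 microscope at 37°C and 5% CO2, and CellPathfinder machine-learning gating split them into Hoechst high-intensity objects or normal cells, normal cells into healthy, pyknosed or fragmented nuclei, and pyknosed cells into mitotic or apoptotic.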
# [1] = 12 h, 1 µM, compound concentration 1 uM, replicate 1
# [2] = 12 h, 1 µM, compound concentration 1 uM, replicate 2
# [3] = 12 h, 10 µM, compound concentration 10 uM, replicate 1
# [4] = 12 h, 10 µM, compound concentration 10 uM, replicate 2
# [5] = 24 h, 1 µM, compound concentration 1 uM, replicate 1
# [6] = 24 h, 1 µM, compound concentration 1 uM, replicate 2
# [7] = 24 h, 10 µM, compound concentration 10 uM, replicate 1
# [8] = 24 h, 10 µM, compound concentration 10 uM, replicate 2
# [9] = 48 h, 1 µM, compound concentration 1 uM, replicate 1
# [10] = 48 h, 1 µM, compound concentration 1 uM, replicate 2
# [11] = 48 h, 10 µM, compound concentration 10 uM, replicate 1
# [12] = 48 h, 10 µM, compound concentration 10 uM, replicate 2
smiles,measurement,setting,value
O=C1[C@H](Cc2ccc(O)cc2)N2C(=O)CCN(C(=O)NCc3ccccc3)[C@H]2CN1Cc1cccc2ccccc12,Population Apoptotic (%),[1],44%
same,Population Fragmented Nuclei (%),[1],6%
same,Population Healthy Nuclei (%),[1],80%
same,Population Hoechst High Intensity Objects (%),[1],6%
same,Population Membrane Permeable-Phenotype (%),[1],0%
same,Population Mitochondria Different-Phenotype (%),[1],54%
same,Population Mitotic Cells (%),[1],55%
same,Population Normal (%),[1],93%
same,Population Pyknosed Nuclei (%),[1],12%
same,Population Tubulin-Different-Phenotype (%),[1],46%
same,Total Cell Count,[1],374
same,Population Apoptotic (%),[2],46%
same,Population Fragmented Nuclei (%),[2],7%
same,Population Healthy Nuclei (%),[2],78%
same,Population Hoechst High Intensity Objects (%),[2],8%
same,Population Mitochondria Different-Phenotype (%),[2],68%
same,Population Mitotic Cells (%),[2],53%
same,Population Normal (%),[2],91%
same,Population Pyknosed Nuclei (%),[2],13%
same,Population Tubulin-Different-Phenotype (%),[2],33%
same,Total Cell Count,[2],259
same,Population Apoptotic (%),[3],68%
same,Population Fragmented Nuclei (%),[3],5%
same,Population Healthy Nuclei (%),[3],74%
same,Population Hoechst High Intensity Objects (%),[3],11%
same,Population Membrane Permeable-Phenotype (%),[3],0%
same,Population Mitochondria Different-Phenotype (%),[3],90%
same,Population Mitotic Cells (%),[3],31%
same,Population Normal (%),[3],88%
same,Population Pyknosed Nuclei (%),[3],20%
same,Population Tubulin-Different-Phenotype (%),[3],76%
same,Total Cell Count,[3],340
same,Population Apoptotic (%),[4],60%
same,Population Healthy Nuclei (%),[4],82%
same,Population Hoechst High Intensity Objects (%),[4],14%
same,Population Mitochondria Different-Phenotype (%),[4],93%
same,Population Mitotic Cells (%),[4],40%
same,Population Normal (%),[4],85%
same,Population Pyknosed Nuclei (%),[4],11%
same,Population Tubulin-Different-Phenotype (%),[4],67%
same,Total Cell Count,[4],257
same,Population Apoptotic (%),[5],23%
same,Population Fragmented Nuclei (%),[5],7%
same,Population Healthy Nuclei (%),[5],80%
same,Population Hoechst High Intensity Objects (%),[5],7%
same,Population Membrane Permeable-Phenotype (%),[5],0%
same,Population Mitochondria Different-Phenotype (%),[5],49%
same,Population Mitotic Cells (%),[5],76%
same,Population Normal (%),[5],92%
same,Population Pyknosed Nuclei (%),[5],11%
same,Population Tubulin-Different-Phenotype (%),[5],38%
same,Total Cell Count,[5],470
same,Population Apoptotic (%),[6],55%
same,Population Fragmented Nuclei (%),[6],8%
same,Population Healthy Nuclei (%),[6],77%
same,Population Hoechst High Intensity Objects (%),[6],8%
same,Population Mitochondria Different-Phenotype (%),[6],47%
same,Population Mitotic Cells (%),[6],45%
same,Population Normal (%),[6],91%
same,Population Pyknosed Nuclei (%),[6],14%
same,Population Tubulin-Different-Phenotype (%),[6],24%
same,Total Cell Count,[6],305
same,Population Apoptotic (%),[7],68%
same,Population Fragmented Nuclei (%),[7],7%
same,Population Healthy Nuclei (%),[7],75%
same,Population Hoechst High Intensity Objects (%),[7],11%
same,Population Membrane Permeable-Phenotype (%),[7],0%
same,Population Mitochondria Different-Phenotype (%),[7],94%
same,Population Mitotic Cells (%),[7],31%
same,Population Normal (%),[7],88%
same,Population Pyknosed Nuclei (%),[7],16%
same,Population Tubulin-Different-Phenotype (%),[7],65%
same,Total Cell Count,[7],278
same,Population Apoptotic (%),[8],74%
same,Population Fragmented Nuclei (%),[8],9%
same,Population Healthy Nuclei (%),[8],77%
same,Population Hoechst High Intensity Objects (%),[8],14%
same,Population Mitochondria Different-Phenotype (%),[8],95%
same,Population Mitotic Cells (%),[8],25%
same,Population Normal (%),[8],85%
same,Population Pyknosed Nuclei (%),[8],12%
same,Population Tubulin-Different-Phenotype (%),[8],70%
same,Total Cell Count,[8],249
same,Population Apoptotic (%),[9],30%
same,Population Fragmented Nuclei (%),[9],14%
same,Population Healthy Nuclei (%),[9],78%
same,Population Hoechst High Intensity Objects (%),[9],4%
same,Population Membrane Permeable-Phenotype (%),[9],0%
same,Population Mitochondria Different-Phenotype (%),[9],34%
same,Population Mitotic Cells (%),[9],69%
same,Population Normal (%),[9],95%
same,Population Pyknosed Nuclei (%),[9],6%
same,Population Tubulin-Different-Phenotype (%),[9],26%
same,Total Cell Count,[9],730
same,Population Apoptotic (%),[10],50%
same,Population Fragmented Nuclei (%),[10],11%
same,Population Healthy Nuclei (%),[10],81%
same,Population Hoechst High Intensity Objects (%),[10],3%
same,Population Mitochondria Different-Phenotype (%),[10],29%
same,Population Mitotic Cells (%),[10],50%
same,Population Normal (%),[10],96%
same,Population Pyknosed Nuclei (%),[10],7%
same,Population Tubulin-Different-Phenotype (%),[10],19%
same,Total Cell Count,[10],472
same,Population Apoptotic (%),[11],71%
same,Population Fragmented Nuclei (%),[11],8%
same,Population Healthy Nuclei (%),[11],79%
same,Population Hoechst High Intensity Objects (%),[11],10%
same,Population Membrane Permeable-Phenotype (%),[11],0%
same,Population Mitochondria Different-Phenotype (%),[11],94%
same,Population Mitotic Cells (%),[11],28%
same,Population Normal (%),[11],89%
same,Population Pyknosed Nuclei (%),[11],11%
same,Population Tubulin-Different-Phenotype (%),[11],63%
same,Total Cell Count,[11],297
same,Population Apoptotic (%),[12],57%
same,Population Fragmented Nuclei (%),[12],11%
same,Population Healthy Nuclei (%),[12],73%
same,Population Hoechst High Intensity Objects (%),[12],20%
same,Population Mitochondria Different-Phenotype (%),[12],88%
same,Population Mitotic Cells (%),[12],42%
same,Population Normal (%),[12],79%
same,Population Pyknosed Nuclei (%),[12],14%
same,Population Tubulin-Different-Phenotype (%),[12],72%
same,Total Cell Count,[12],232
